Experimental data gathered from unrelated publications.
Compare with care: the assays were run in different laboratories.
BCHE: Cholinesterase (BCHE, Equus caballus, UniProt P81908)
C3AR1: C3a anaphylatoxin chemotactic receptor (C3AR1, Homo sapiens, UniProt Q16581)

O=C(N1CCC2(CC1)C[C@@H](CN1CCCCS1(=O)=O)CCO2)C1(c2ccccc2)CCCC1  IC50 (DHX58 (Homo sapiens, UniProt Q96C10); ATPase activity, inhibitor): > 50 µM
CC(C)(C)OC(=O)NC1CCCN(C(=O)/C=C/c2ccc(Cl)cc2)C1 (stereo not shown)  IC50 (BCHE; enzyme activity, inhibitor, Ellman): > 50 µM
CC(C)C[C@H](NC(=O)[C@@H](N)[C@@H](C)O)C(=O)N[C@@H](CCC(N)=O)C(=O)N1CCC[C@H]1C(=O)N1CCC[C@H]1C(=O)N[C@@H](C)C(=O)N[C@@H](CO)C(=O)N[C@@H](CO)C(=O)N[C@@H](CCCNC(=N)N)C(=O)N[C@H](CCCNC(=N)N)C(=O)N[C@@H](CCCNC(=N)N)C(=O)N[C@@H](Cc1c[nH]cn1)C(=O)N[C@@H](Cc1ccccc1)C(=O)N[C@@H](Cc1c[nH]cn1)C(=O)N[C@@H](Cc1c[nH]cn1)C(=O)N[C@@H](C)C(=O)N[C@@H](CC(C)C)C(=O)N1CCC[C@H]1C(=O)N1CCC[C@H]1C(=O)N[C@@H](C)C(=O)N[C@@H](CCCCNC(=N)N)C(=O)O  EC50 (C3AR1; G protein activation, agonist, BRET): 0.259 µM
CCOc1ccc(/C=C/C(=O)N2CCCC(NC(=O)OC(C)(C)C)C2)cc1OC (stereo not shown)  IC50 (BCHE; enzyme activity, inhibitor, Ellman): 13.5 µM
COc1ccc(-c2csc(N/N=C(/C=C/c3c(Cl)cccc3Cl)C(=O)O)n2)cc1  IC50 (BCHE; enzyme activity, inhibitor): 5.01 µM
COc1cc(CCC(=O)N2CCC(Cc3ccccc3)CC2)ccc1OC(=O)N(C)C  IC50 (BCHE; enzyme activity, inhibitor, Ellman): 1.3 µM
CC(C)C[C@H](NC(=O)[C@@H](N)[C@@H](C)O)C(=O)N[C@@H](CCC(N)=O)C(=O)N1CCC[C@H]1C(=O)N1CCC[C@H]1C(=O)N[C@@H](C)C(=O)N[C@@H](CO)C(=O)N[C@@H](CO)C(=O)N[C@@H](CCCNC(=N)N)C(=O)N[C@H](CCCNC(=N)N)C(=O)N[C@@H](CCCNC(=N)N)C(=O)N[C@@H](Cc1c[nH]cn1)C(=O)N[C@@H](Cc1ccccc1)C(=O)N[C@@H](Cc1c[nH]cn1)C(=O)N[C@@H](Cc1c[nH]cn1)C(=O)N[C@@H](C)C(=O)N[C@@H](CC(C)C)C(=O)N1CCC[C@H]1C(=O)N1CCC[C@H]1C(=O)NCC(=O)N[C@@H](CCCNC(=N)N)C(=O)O  EC50 (C3AR1; β-arrestin recruitment, agonist): 0.097 µM
O=C(O)C(/C=C/c1ccc(Cl)cc1)=N\Nc1nc(-c2ccccc2)cs1  IC50 (BCHE; enzyme activity, inhibitor): 2.03 µM
CCN(C)C(=O)Oc1ccc(/C=C/C(=O)NC2CCN(Cc3ccccc3)CC2)cc1  IC50 (BCHE; enzyme activity, inhibitor, Ellman): 16.3 µM
COc1cc2c(cc1OC)CN(CCc1ccc(NC(=O)c3cccc4c(=O)c5cccc(OC)c5[nH]c34)cc1)CC2  Ki (D(1A) dopamine receptor (DRD1, Homo sapiens, UniProt P21728); cell-free assay): > 10 µM
